Data published in ChEMBL document CHEMBL3808334, “Synthesis and in vitro evaluation of novel triazine analogues as anticancer agents and their interaction studies with bovine serum albumin” (Eur J Med Chem, 2016).

Columns and labels:
Format in all cases: functional
[1] = Growth inhibition of human Caki1 cells assessed as cell growth at 10^-4 M incubated for 48 hrs by sulforhodamine B assay; settings: CAKI-1, 48 h, read-out: Activity
Method in brief: (§1)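 Cells seeded at 5,000–40,000/well according to doubling time and preincubated 24 h at 37 °C, 5% CO2. Time-zero plates were TCA-fixed. DMSO concentrate was diluted in medium with 50 µg/ml gentamicin to give five concentrations (10-fold or ½ log steps), then exposed 48 h. Cells were TCA-fixed, stained with 0.4% SRB and read at 515 nm. Percent growth was taken against time-zero and control; GI50, TGI and LC50 derived.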

SN12C = assay: Growth inhibition of human SN12C cells incubated for 48 hrs by sulforhodamine B assay; settings: for CC50: read-out: pLC50 (the source's name) (converted)
Method in brief: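 Cells were plated at 5,000–40,000 per well according to doubling time and preincubated 24 h at 37 °C in 5% CO2; time-zero plates were then TCA-fixed. Five concentrations (10-fold or ½-log dilutions, DMSO stock) were incubated 48 h. Cells were TCA-fixed, stained with 0.4% SRB and read at 515 nm. GI50 was taken where [(Ti−Tz)/(C−Tz)]×100 = 50.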

SK-MEL-28 = assay: Growth inhibition of human SK-MEL-28 cells assessed as cell growth at 10^-8 M incubated for 48 hrs by sulforhodamine B assay; settings: SK-MEL-28, 48 h, read-out: Activity
MDA-MB-468 [2] = assay: Growth inhibition of human MDA-MB-468 cells assessed as cell growth at 10^-8 M incubated for 48 hrs by sulforhodamine B assay; settings: MDA-MB-468, 48 h, read-out: Activity
NCI-H460 = assay: Growth inhibition of human NCI-H460 cells assessed as cell growth at 10^-7 M incubated for 48 hrs by sulforhodamine B assay; settings: NCI-H460, 48 h, read-out: Activity
MCF7 = assay: Growth inhibition of human MCF7 cells assessed as cell growth at 10^-5 M incubated for 48 hrs by sulforhodamine B assay; settings: MCF7, 48 h, read-out: Activity
[3] = Growth inhibition of human MOLT4 cells assessed as cell growth at 10^-4 M incubated for 48 hrs by sulforhodamine B assay; settings: MOLT-4, 48 h, read-out: Activity
[4] = Growth inhibition of human HOP62 cells assessed as cell growth at 10^-4 M incubated for 48 hrs by sulforhodamine B assay; settings: HOP-62, 48 h, read-out: Activity
MDA-MB-435 = assay: Growth inhibition of human MDA-MB-435 cells assessed as cell growth at 10^-4 M incubated for 48 hrs by sulforhodamine B assay; settings: MDA-MB-435, 48 h, read-out: Activity
[5] = Growth inhibition of human UACC62 cells assessed as cell growth at 10^-4 M incubated for 48 hrs by sulforhodamine B assay; settings: UACC-62, 48 h, read-out: Activity
NCI/ADR-RES = assay: Growth inhibition of human NCI/ADR-RES cells assessed as cell growth at 10^-7 M incubated for 48 hrs by sulforhodamine B assay; settings: read-out: Activity
[6] = Growth inhibition of human HL-60(TB) cells assessed as cell growth at 10^-8 M incubated for 48 hrs by sulforhodamine B assay; settings: HL-60, 48 h, read-out: Activity
Method in brief: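 Cells plated at 5,000–40,000/well according to doubling time and preincubated 24 h at 37 °C, 5% CO₂, with time-zero plates TCA-fixed. Drugs were kept as DMSO concentrates at 400× the top concentration and diluted in medium with 50 µg/ml gentamicin. Five 10-fold or ½-log dilutions were run for 48 h, followed by SRB staining and A515. Percent growth = (Ti−Tz)/(C−Tz)×100, or (Ti−Tz)/Tz×100 when Ti<Tz.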

786-0 = assay: Growth inhibition of human 786-0 cells assessed as cell growth at 10^-7 M incubated for 48 hrs by sulforhodamine B assay; settings: 786-0, 48 h, read-out: Activity
Method in brief: (§2)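 Five-dose assay: five concentrations from 10-fold or ½-log serial dilutions. Cells are plated at 5,000–40,000 per well according to doubling time, grown 24 h, then exposed 48 h at 37 °C, 5% CO₂. Fixed with cold 50% TCA (final addition) for 60 min at 4 °C and stained with 0.4% SRB in 1% acetic acid. Bound dye is solubilized in 10 mM Tris base and read at 515 nm. GI₅₀ is where [(Ti−Tz)/(C−Tz)]×100 = 50, with a time-zero plate as Tz.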

[7] = Growth inhibition of human PC3 cells assessed as cell growth at 10^-7 M incubated for 48 hrs by sulforhodamine B assay; settings: PC-3, 48 h, read-out: Activity
CCRF-CEM = assay: Growth inhibition of human CCRF-CEM cells assessed as cell growth at 10^-6 M incubated for 48 hrs by sulforhodamine B assay; settings: read-out: Activity
Method in brief: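 Leukemia line in the five-dose format: five concentrations from 10-fold or ½-log serial dilutions. Plated at 5,000–40,000 cells per well, preincubated 24 h, then compound added for 48 h at 37 °C, 5% CO₂. Sulforhodamine B absorbance read at 515 nm. Growth is computed against time-zero (Tz) and control (C) readings; GI₅₀ is where [(Ti−Tz)/(C−Tz)]×100 = 50.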

K562 = assay: Growth inhibition of human K562 cells assessed as cell growth at 10^-6 M incubated for 48 hrs by sulforhodamine B assay; settings: K562, 48 h, read-out: Activity
[8] = Growth inhibition of human COLO205 cells assessed as cell growth at 10^-6 M incubated for 48 hrs by sulforhodamine B assay; settings: COLO 205, 48 h, read-out: Activity; method in brief: as §1
[9] = Growth inhibition of human BT549 cells assessed as cell growth at 10^-6 M incubated for 48 hrs by sulforhodamine B assay; settings: BT-549, 48 h, read-out: Activity; method in brief: as §2
MDA-MB-468 [10] = assay: Growth inhibition of human MDA-MB-468 cells assessed as cell growth at 10^-6 M incubated for 48 hrs by sulforhodamine B assay; settings: MDA-MB-468, 48 h, read-out: Activity
[11] = Growth inhibition of human HOP92 cells assessed as cell growth at 10^-5 M incubated for 48 hrs by sulforhodamine B assay; settings: HOP-92, 48 h, read-out: Activity
[12] = Growth inhibition of human RPMI8226 cells assessed as cell growth at 10 uM incubated for 48 hrs by sulforhodamine B assay; settings: RPMI-8226, 48 h, read-out: Activity
NCI-H522 = assay: Growth inhibition of human NCI-H522 cells assessed as cell growth at 10 uM incubated for 48 hrs by sulforhodamine B assay; settings: NCI-H522, 48 h, read-out: Activity
[13] = Growth inhibition of human SF295 cells assessed as cell growth at 10 uM incubated for 48 hrs by sulforhodamine B assay; settings: SF-295, 48 h, read-out: Activity
[14] = Growth inhibition of human colon cancer cells incubated for 48 hrs by sulforhodamine B assay; settings: Cancer cell lines; for CC50: read-out: LC50 (the source's name)

Compound | growth at 100 µM [1] [%] | GI50 (SN12C; read-out: GI50) [µM] | TGI (SN12C; read-out: TGI) [µM] | GI50 (SN12C; read-out: pGI50 (converted)) [µM] | TGI (SN12C; read-out: pTGI (converted)) [µM] | growth at 0.01 µM (SK-MEL-28) [%] | growth at 0.01 µM (MDA-MB-468 [2]) [%] | growth at 0.1 µM (NCI-H460) [%] | growth at 10 µM (MCF7) [%] | growth at 100 µM [3] [%] | growth at 100 µM [4] [%] | growth at 100 µM (MDA-MB-435) [%] | growth at 100 µM [5] [%] | growth at 0.1 µM (NCI/ADR-RES) [%] | growth at 0.01 µM [6] [%] | growth at 0.1 µM (786-0) [%] | growth at 0.1 µM [7] [%] | growth at 1 µM (CCRF-CEM) [%] | growth at 1 µM (K562) [%] | growth at 1 µM [8] [%] | also measured
c1ccc(-c2nc(Nc3ccc(-c4nc5ccccc5[nH]4)cc3)nc(N3CCOCC3)n2)cc1 | -100 | 1.74 | 3.83 | 1.74 | 3.8 | 103 | 96 | 103 | -57 | -52 | -62 | -86 | -75 | 95 | 73 | 78 | 106 | 32 | -2 | 72 | LC50 (50% lethal concentration) (SN12C): 8.47 µM; CC50 (SN12C): 8.51 µM; growth at 1 µM [9]: 100%; growth at 1 µM (MDA-MB-468 [10]): 102%; growth at 10 µM [11]: -75%; growth at 10 µM [12]: -22.6%; growth at 10 µM (NCI-H522): -68.2%; growth at 10 µM [13]: -76.4%; GI50 [14]: 0.99 µM; TGI [14]: 2.55 µM; CC50 [14]: 6.53 µM
Fc1ccc(-c2nc(Nc3ccc(-c4nc5ccccc5[nH]4)cc3)nc(N3CCOCC3)n2)cc1 | -29 | 3.19 | 23 | 3.16 | 22.9 | 101 | 97 | 103 | 1 | -33 | -33 | -42 | -45 | 95 | 92 | 97 | 105 | 92 | 101 | 92 | LC50 (50% lethal concentration) (SN12C): > 100 µM; CC50 (SN12C): > 100 µM; growth at 1 µM [9]: 83%; growth at 1 µM (MDA-MB-468 [10]): 106%; growth at 10 µM [11]: -67%; growth at 10 µM [12]: -13.8%; growth at 10 µM (NCI-H522): 11.9%; growth at 10 µM [13]: -63.5%; GI50 [14]: 2.15 µM; TGI [14]: 4.73 µM; CC50 [14]: 7.9 µM
c1ccc2[nH]c(-c3ccc(Nc4nc(N5CCCCC5)nc(N5CCOCC5)n4)cc3)nc2c1 | -32 | 5.4 | 53.2 | 5.37 | 53.7 | 100 | 104 | 98 | -10 | -34 | -55 | -29 | -38 | 98 | 98 | 97 | 98 | 100 | 109 | 92 | LC50 (50% lethal concentration) (SN12C): > 100 µM; CC50 (SN12C): > 100 µM; growth at 1 µM [9]: 89%; growth at 1 µM (MDA-MB-468 [10]): 106%; growth at 10 µM [11]: -54%; growth at 10 µM [12]: 2.47%; growth at 10 µM (NCI-H522): 9.25%; growth at 10 µM [13]: -51.4%; GI50 [14]: 2.43 µM; TGI [14]: 5.52 µM; CC50 [14]: 30.2 µM
Clc1ccc(-c2nc(Nc3ccc(-c4nc5ccccc5[nH]4)cc3)nc(N3CCOCC3)n2)cc1 | -68 | 0.851 | 2.39 | 0.851 | 2.4 | 105 | 99 | 100 | -66 | -41 | -26 | -49 | -13 | 101 | 97 | 92 | 101 | -19 | -63 | 2 | growth at 1 µM [9]: 86%; growth at 1 µM (MDA-MB-468 [10]): 25%; growth at 10 µM [11]: -90%; growth at 10 µM [12]: -73.4%; growth at 10 µM (NCI-H522): -73.9%; growth at 10 µM [13]: -94.4%; GI50 [14]: 0.26 µM; TGI [14]: 0.69 µM; CC50 [14]: 2.75 µM
